“Also recorded” adds a separate entry of the source. Where two headings read alike, the source gives them in different places.
What was measured:
[1] = rats, 7 days, cited from earlier work
[2] = Single-dose pharmacokinetics of 9cUAB30 in healthy volunteers; type: in vivo, human
[3] = Toxicity / adverse events; type: in vivo, human
In short: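 Healthy adults aged 18-65 years took one oral dose (5, 10 or 20 mg) in the morning on an empty stomach. Dose cohorts were escalated in sequence and subjects stayed 24 h as inpatients. Toxicity was assessed on day 8, with contact on day 30, and graded by NCI-CTCAE. Serum TG was taken at screening, 24 h and day 8. Dose versus TG change was tested by Jonckheere-Terpstra.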

[4] = Stability of 9cUAB30 in spiked human plasma and urine stored at -70 °C; type: in vitro ADME
In short: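 Blank human plasma and urine were spiked from a 1 μg/mL stock standard to 10 and 40 ng/mL (plasma, urine) and 100 ng/mL (urine only), then held at -70 °C for 12 weeks. Samples were run in triplicate by LC-MS/MS after liquid-liquid extraction with 9-cis-RA as internal standard. LLOQ was 1.56 ng/mL.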

Human hepatocytes = details: treatment up to 50 μmol/L; cited from earlier work
[5] = tested on: human breast cancer cells; details: cited from earlier work
[6] = tested on: N-methyl-N-nitrosourea (MNU)-induced mammary cancer; details: cited from earlier work; for average tumors per animal: controls 6.0
RAR = details: relative to 9-cis-RA and other RA; cited from earlier work
colony formation = details: 0.1 μmol/L (29 ng/mL); cited from earlier work
[7] = tested on: KLF4-mediated tumor initiation; details: cited from earlier work
[8] = doses significantly higher than needed for chemopreventive activity; cited from earlier work
[9] = single dose 5, 10 or 20 mg, 14 subjects
[10] = single dose 5, 10 or 20 mg, all subjects n = 14

CC1=C(/C=C/C(C)=C\C=C\C(C)=C\C(=O)O)C(C)(C)CCC1 [9-cis-RA, 9-cis-retinoic acid, reference compound]
increase of serum TGs compared to untreated controls ([1]; 60 mg/kg of diet): 5 fold

CC(=C/C=C/C(C)=C/C(=O)O)/C=C1\CCCc2ccccc21 [9cUAB30, (2E,4E,6Z,8E)-8-(3′,4′-Dihydro-1′(2′H)-naphthalen-1′-ylidene)-3,7-dimethyl-2,4,6-octatrienoic Acid]
dose required to achieve maximal concentrations of 0.294 μg/mL ([2]; assuming 1 compartment, first-order elimination, extrapolated from 20-mg dose): 60 mg | CL renal ([2]; human, urine and plasma, po): 0.3 to 1.72 mL/min | oral availability ([2]; single oral dose, fasted healthy volunteers): orally available | patients with grade 2 toxicity ([3]; 10-mg dose level, 6 subjects): 1 | Mean TG levels ([3]; day 8, all subjects, screening 116 ± 34.8): 114 ± 44.5 | change in TG levels from baseline ([3]; differences between the treatment groups 5, 10, 20 mg): not statistically significant; also recorded: did not significantly increase change in serum TGs | subjects with ≥ grade 2 toxicity ([3]; dose level 5 mg): No subjects | subjects with ≥ grade 2 toxicity ([3]; dose level 20 mg): No subjects | grade 3 or 4 toxicities [3, 9]: no grade 3 or 4 toxicities reported | patients experiencing grade 2 toxicity [3, 9]: 1 | tolerability [3, 9]: well tolerated | Diarrhea, Grade II, patients (%) [3, 10]: 0 | Dizziness, Grade I, patients (%) [3, 10]: 0 | Elevated chloride, Grade II, patients (%) [3, 10]: 0 | Elevation in cholesterol, Grade II, patients (%) [3, 10]: 0 | Elevation in triglycerides, Grade II, patients (%) [3, 10]: 0 | Fatigue, Grade I, patients (%) [3, 10]: 0 | Headache, Grade II, patients (%) [3, 10]: 0 | Nasal congestion, Grade II, patients (%) [3, 10]: 0 | Nausea and vomiting, Grade I, patients (%) [3, 10]: 0 | Reduced hemoglobin, Grade II, patients (%) [3, 10]: 0 | stability in plasma ([4]; human plasma, −70 °C, 10 and 40 ng/mL): stable for 12 weeks | stability in urine ([4]; human urine, −70 °C, 10, 40 and 100 ng/mL): stable for 12 weeks | cytotoxicity (Human hepatocytes): no signs of cytotoxicity | cell proliferation [5]: significant inhibition of cell proliferation | decrease of MNU-induced mammary cancer incidence compared to controls ([6]; 200 mg/kg/d diet): 63% | average tumors per animal ([6]; 9cUAB30 150 mg/kg of diet): 4.3 tumors per animal | effect on serum TG levels ([1]; 200 or 800 mg/kg of diet): did not affect serum TG levels | RAR-binding activity (RAR): little or no RAR-binding activity | colony formation, % of untreated cells (colony formation): 62% | concentration required to prevent KLF4-mediated tumor initiation [7]: 1 µmol/L | concentration required to prevent KLF4-mediated tumor initiation ([7]; printed conversion of 1 μmol/L): 294 ng/mL | toxicity in animal models [8]: toxicity was not reported

CC/C(=C(\c1ccccc1)c1ccc(OCCN(C)C)cc1)c1ccccc1 [tamoxifen, reference compound]
average tumors per animal ([6]; tamoxifen 0.4 mg/kg of diet): 4.6 tumors per animal

Source: PMC3204611 (Cancer prevention research (Philadelphia, Pa.), 2010)
